Data from ChEMBL document CHEMBL4043208, “Small molecule inhibitors of bacterial transcription complex formation” (2017).

Legend:
Bacillus subtilis = assay: Growth inhibition of Bacillus subtilis 168 at 0.2 mM measured every 10 mins over 16 hrs relative to control; type: functional; details: subsp. subtilis str. 168, read-out: GI
Summary of the method: (§1)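 Cultures grown with compound at 0.2 mM; growth expressed as a percentage of the untreated positive control (growth without inhibitor, taken as 100%). B. subtilis (Gram-positive) and E. coli (Gram-negative) assayed in parallel.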

Escherichia coli = assay: Growth inhibition of Escherichia coli DH5[alpha] at 0.2 mM measured every 10 mins over 16 hrs relative to control; type: functional; details: read-out: GI; summary of the method: as §1
[1] = test system: Bacillus subtilis subsp. subtilis str. 168; assay: Inhibition of Bacillus subtilis 168 RNA polymerase subunit beta' CH region interaction with full length sigmaA at 15 uM by ELISA relative to control
Summary of the method: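 ELISA measuring binding of B. subtilis σA to the β'-CH region of core RNAP with compound at 15 μM. Signal expressed as a percentage of the positive control (σA–β'-CH interaction without inhibitor, set at 100%).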

Row | Structure (SMILES) | inhibition of growth at 200 µM (Bacillus subtilis) [%] | inhibition of growth at 200 µM (Escherichia coli) [%] | inhibition [1] [%]
1 | COc1cc(OC)c2c(-c3ccc(Cl)cc3)c[nH]c2c1C=C1C(=O)NC(=S)NC1=O | 0 | 24 | 14
2 | COc1cc(OC)c2c(-c3ccccc3)c[nH]c2c1/C=C1\SC(=S)NC1=O | 44 | 45 | 17
3 | C=CCN1C(=O)/C(=C/c2c(OC)cc(OC)c3cc(C(=O)OCc4ccccc4)[nH]c23)SC1=S | 6 | 28 | 63
4 | COc1cc(OC)c2cc(C(=O)O)[nH]c2c1/C=C1\SC(=S)NC1=O | 0 | 26 | 36
5 | C=CCN1C(=O)/C(=C/c2c(OC)cc(OC)c3cc(C(=O)OC)[nH]c23)SC1=S | 22 | 79 | 46
6 | COc1cc(OC)c2c(-c3ccccc3)c[nH]c2c1C=C1C(=O)NC(=O)NC1=O | 83 | 0 | 45
7 | COc1cc(OC)c2cc(C(=O)O)[nH]c2c1C=C1C(=O)NC(=S)NC1=O | 0 | 0 | 71
8 | COc1cc(OC)c2c(-c3ccc(Cl)cc3)c[nH]c2c1C=C1C(=O)NC(=O)NC1=O | 41 | 30 | 15
9 | COc1cc(OC)c2c(-c3ccccc3)c[nH]c2c1C=C1C(=O)NC(=S)NC1=O | 0 | 0 | 14
10 | C=CCN1C(=O)/C(=C/c2c(OC)cc(OC)c3cc(C(=O)O)[nH]c23)SC1=S | 21 | 30 | 74
11 | COC(=O)c1cc2c(OC)cc(OC)c(C=C3C(=O)NC(=O)NC3=O)c2[nH]1 | 89 | 20 | 28
12 | COC(=O)c1cc2c(OC)cc(OC)c(C=C3C(=O)NC(=S)NC3=O)c2[nH]1 | 91 | 57 | 17
13 | C=CCN1C(=O)/C(=C/c2c(OC)cc(OC)c3c(-c4ccccc4)c[nH]c23)SC1=S | 44 | 66 | 0
14 | COc1cc(OC)c2c(-c3ccc(Cl)cc3)c[nH]c2c1/C=C1\SC(=S)NC1=O | 0 | 15 | 21
15 | COc1cc(OC)c2cc(C(=O)O)[nH]c2c1C=C1C(=O)NC(=O)NC1=O | 0 | 0 | 28
16 | C=CCN1C(=O)/C(=C/c2c(OC)cc(OC)c3c(-c4ccc(Cl)cc4)c[nH]c23)SC1=S | 8 | 14 | 34
17 | COC(=O)c1cc2c(OC)cc(OC)c(/C=C3\SC(=S)NC3=O)c2[nH]1 | 45 | 28 | 3
